Screening results deposited in PubChem BioAssay by The Scripps Research Institute Molecular Screening Center.
M5 ag: human M5 muscarinic receptor agonists, primary screen, CHO-K1 cells, Fluo-8 calcium fluorescence; AID 624037, 2012; CHO-K1 hM5 cells; 0% DMSO wells, 100% maximal acetylcholine response; activation, % at 3 µM; 360,000 tested, 0.19% active; Muscarinic acetylcholine receptor M5 (Homo sapiens), P08912;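 active means activation above the run's mean over test compounds plus 3 SD, cut at about 23% in these data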;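 further: signal is peak over basal fluorescence ratio across the kinetic read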
Target sequence (P08912 whole entry, looked up): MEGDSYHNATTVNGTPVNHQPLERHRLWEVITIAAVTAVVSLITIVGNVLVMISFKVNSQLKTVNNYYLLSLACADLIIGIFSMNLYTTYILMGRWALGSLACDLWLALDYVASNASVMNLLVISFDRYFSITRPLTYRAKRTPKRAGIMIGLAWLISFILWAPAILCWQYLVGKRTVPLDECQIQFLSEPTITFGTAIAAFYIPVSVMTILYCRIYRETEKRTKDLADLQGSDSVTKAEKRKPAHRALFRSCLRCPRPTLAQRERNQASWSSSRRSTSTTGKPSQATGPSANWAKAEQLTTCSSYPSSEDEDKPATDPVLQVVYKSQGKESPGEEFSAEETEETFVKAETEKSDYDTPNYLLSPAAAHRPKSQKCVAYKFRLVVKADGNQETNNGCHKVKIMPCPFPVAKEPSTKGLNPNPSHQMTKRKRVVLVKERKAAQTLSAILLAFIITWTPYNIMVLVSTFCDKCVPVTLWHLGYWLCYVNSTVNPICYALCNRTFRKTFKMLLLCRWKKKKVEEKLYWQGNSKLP
M4 PAM: human M4 muscarinic receptor positive allosteric modulators, primary screen, CHO-K1 cells, Fluo-8 calcium fluorescence | 360,000 tested, 0.4% active | CHO-K1 hM4/Gqi5, ACh EC20; 0% = ACh EC20, 100% = maximal ACh | AID 624126, 2012 | activation, % at 3 µM;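 active means activation above its plate's cutoff, the mean activation of sample wells plus 3 SD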
M5 antag: human M5 muscarinic receptor antagonists, primary screen, CHO cells, Fluo-8 calcium fluorescence; CHO-hM5 cells, ACh EC80; inhibition, % at 3 µM; 360,000 tested, 0.59% active;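 active means inhibition above a per-plate cutoff, the mean of that plate's test compounds plus 3 SD, cut at about 27% in these data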;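 further: 0% = acetylcholine EC80 with DMSO and 100% = DMSO without agonist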
CHRM4 antagonist: human M4 muscarinic receptor antagonists, primary screen, CHO cells, Fluo-8 calcium fluorescence. Muscarinic acetylcholine receptor M4 (Homo sapiens), P08173. CHO-hM4 cells, ACh EC80. 360,000 tested, 0.73% active. inhibition, % at 3 µM;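 active means inhibition above its plate's cutoff, the mean inhibition of sample wells plus 3 SD, cut at about 27% in these data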;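 further: 0% = acetylcholine EC80 with DMSO and 100% = DMSO without agonist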
CHRM5 PAM: human M5 muscarinic receptor positive allosteric modulators, primary screen, CHO-K1 cells, Fluo-8 calcium fluorescence. 360,000 tested, 0.3% active. activation, % at 3 µM. CHO-K1 hM5, ACh EC20 PAM; 0% = ACh EC20, 100% = ACh EC100. AID 624038, 2012;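 active means activation above the run cutoff, the mean activation of all test compounds plus 3 SD, cut at about 18% in these data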
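system = human M5 receptor in CHO-K1 cells | reagent = EC20 acetylcholine as agonist stimulus | compound dosing = single-point, 3 µM nominal | incubation = Fluo-8 loading 80 min at 37 °C plus 30 min room temperature | detection = Fluo-8 calcium dye fluorescence, kinetic read | benchmarks = low control EC20 acetylcholine (0%), high control EC100 acetylcholine (100%)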
CHRM4 agonist: human M4 muscarinic receptor agonists, primary screen, CHO-K1 cells, Fluo-8 calcium fluorescence; CHO-K1 hM4/Gqi5; vehicle 0%, full acetylcholine response 100%; activation, % at 3 µM; 360,000 tested, 0.14% active; AID 624127, 2012;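 active means activation above the run mean over all test wells plus 3 SD, cut at about 32% in these data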;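 further: peak over basal fluorescence ratio per well then scaled between controls; 0% = DMSO wells and 100% = acetylcholine at EC100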
Active calls of the source: *; ! = not confirmed by another sample. Compounds with a hit are over-represented: about 1.9% of the library has one in this group of screens.

SMILES	M5 ag	M4 PAM	M5 antag	CHRM4 antagonist	CHRM5 PAM	CHRM4 agonist
CCN(CC)CC(C)(C)C(=O)/C=C/c1ccc(/C=C/C(=O)C(C)(C)CN(CC)CC)cc1	-0.9	-6.0	11.6	41.6*	6.3	3.3
COc1ccc(N=Nc2ccc(O)c3ncccc23)cc1	6.3	-1.7	0.8	-5.5	5.8	0.6
CC(C)(C)c1ccc(S(=O)(=O)N2CCC(O)(c3ccc(Cl)cc3)CC2)cc1	-16.5	-52.7	30.3*	19.3	-32.0	12.5
O=C(NCC1CCCO1)c1ccc(Oc2ccc([N+](=O)[O-])cc2)cc1 (stereo not drawn)	0.1	-10.0	1.4	9.0	-9.5	10.3
CCCn1c(NC(=O)CN2C(=O)NC3(CCCCC3)C2=O)nc2ccccc21	-1.2	-2.8	-3.6	-3.0	1.9	1.5
CCc1ccc(NC(=O)C(=O)NCCOc2ccccc2Cl)cc1	0.2	12.9	12.7	-9.8	4.8	0.8
Cc1cc(C(=O)NCCc2ccc(S(N)(=O)=O)cc2)no1	3.8	-5.0	3.3	8.3	18.3*	0.5
CCn1nnnc1NCc1ccc(N2CCCC2)cc1	-9.5	-24.2	14.1	35.1*	-7.5	0.6
COc1ccc(N2CCN(S(=O)(=O)c3c(C)nc4sccn4c3=O)CC2)cc1	0.9	8.4	-0.6	-17.9	-2.4	1.5
COc1ccccc1S(=O)(=O)N(C)C[C@H]1OCc2cnnn2CCCC(=O)N([C@H](C)CO)C[C@H]1C	-0.9	-5.7	-0.9	0.0	2.9	3.3
O=C(C1CCN(Cc2ccc(Cl)cc2)CC1)N1CCN(C(c2ccccc2)c2ccccc2)CC1	-8.2	-18.1	43.7*	73.9*	-19.1	-0.3
Cc1ccc(CC2C(=O)N(c3ccc(C)cc3)C(=O)C2C)cc1 (stereo not drawn)	-6.9	11.2	-15.9	-26.3	-0.8	0.1
CC(C)CNC(=S)NNC(=O)c1ccco1	-0.3	37.9*	-6.0	3.1	12.0	0.7
CCN(CC)c1ccc(/C=C(/C#N)C(=O)NC(C)C)o1	5.8	4.6	13.7	7.0	-0.8	10.2
CCc1nnc(NC(=O)CSc2nncc(=O)n2N)s1	-0.3	5.7	-21.3	-6.4	24.3*	0.9
Cc1cc(/C=C2\NC(=O)NC2=O)c(C)n1-c1cccnc1	-0.9	5.3	-4.5	-7.5	2.4	0.1
O=C(c1ccc(Cl)cc1)C1CCCN(Cc2ccc(Oc3ncccn3)cc2)C1 (stereo not drawn)	-18.0	-44.6	26.2	43.8*	-31.4	6.6
CC(C)c1nc2cc(C(=O)N(C)Cc3ccc(F)cc3)ccc2o1	-0.7	10.3	-6.4	-8.0	7.7	2.7
COc1ccccc1C(CC(=O)c1ccccc1)C(=O)c1ccccc1 (stereo not drawn)	4.8	-11.0	8.6	27.4*	-14.2	14.2
CCN(CC(=O)Nc1c(F)cccc1F)C(=O)/C=C/c1ccc(OCC#N)c(OC)c1	4.0	28.6*	-2.0	-6.2	1.1	2.3
COc1ccc2nc(NN=C(C)c3ccccn3)cc(C)c2c1	-1.3	4.8	11.0	-3.4	-8.5	-0.5
O=C1CC(N2CCN(C/C=C/c3ccccc3)CC2)C(=O)N1Cc1cccs1 (stereo not drawn)	-10.5	-23.7	38.7*	33.8*	-32.8	2.5
O=C(Nc1ccccc1N1CCOCC1)c1cc(-c2ccco2)nc2ccccc12	3.1	-17.7	24.6	34.6*	-16.5	12.6
CCCCSCCCNC(=S)Nc1ccccc1C	-2.2	-3.8	3.3	5.9	8.5	1.3
Cc1ccc(SCC(=O)NNC(=O)c2cncc(Br)c2)cc1	-0.7	4.7	6.0	1.0	5.9	0.5
SMILES	M5 ag	M4 PAM	M5 antag	CHRM4 antagonist	CHRM5 PAM	CHRM4 agonist
COc1ccccc1NC(=O)Cn1c(CCC(=O)O)ccc1-c1ccc(C)cc1	-0.7	-0.8	1.7	-1.4	-6.6	1.2
Nc1[nH]ncc1-c1ccc(Cl)cc1	2.3	37.8*	-7.3	1.9	8.0	3.3
COc1ccc2cc3[n+](cc2c1OC)CCc1cc2c(cc1-3)OCO2	-0.3	-14.0	-2.9	41.3*!	-3.9	-0.1
COC(=O)CC1=Nc2ccccc2NC(=O)C1	-5.3	-1.1	5.5	0.0	0.5	0.2
CCN(CC)CC(=O)NCC1(c2ccccc2)CCCC1	-17.6	-23.4	4.6	38.6*	0.7	0.3
Brc1ccsc1-c1csc(-c2ccncc2)n1	-7.4	-7.1	-2.8	0.1	-2.8	1.2
CC(C)Cc1nnc(NC(=O)CCC(=O)NC2CC2)s1	-2.9	-1.5	8.8	7.8	-2.9	-0.5
CCOC(=O)N1CCN(C(=O)CSc2nc3c([nH]c4ccccc43)c(=O)n2CC)CC1	-0.4	-0.9	-7.9	-11.5	-5.4	4.7
C=CCN1C(=O)C2(OCCCO2)c2cc(CCCC)ccc21	-4.8	-1.8	4.8	-2.8	5.0	-2.3
CC(=O)N1CCN(c2ccc(NC(=O)c3ccc(C)c([N+](=O)[O-])c3)cc2)CC1	8.0	-10.0	-14.6	0.2	18.3*	6.2
CC1(Oc2cccc(F)c2)CCN(Cc2csc3ccccc23)C1 (stereo not drawn)	-1.6	-3.9	-2.2	7.4	-2.6	-1.6
CC(C)[C@H](NC(=O)c1ccccc1F)C(=O)NCc1ccc(S(N)(=O)=O)cc1	-2.9	15.4*	1.8	-25.8	10.4	3.6
CCOC(=O)N1CCC(N2CCN(c3cc(C)ccc3C)CC2)CC1	-7.4	-20.1	55.2*	14.7	-15.9	8.4
S=c1[nH]nc(CN2CCCC2)n1Cc1ccccc1	-18.0	-14.0	9.3	19.3	-6.8	1.3
CN(C)CCCN(C(=O)c1cccs1)c1nc(-c2ccccc2)cs1	-4.9	-23.6	21.1	28.1*	-17.8	5.4
CCCOC(=O)c1ccc(NC(=O)CSC2=Nc3ccccc3C3CC=NN23)cc1 (stereo not drawn)	0.7	37.8*	1.9	13.8	5.6	0.6
CN(C)c1ccc(C=NN2C(=O)CSC2=S)c(Cl)c1	25.8*	-3.9	24.1	1.4	-11.4	5.4
CCN1CCN(c2ccc(NC(=O)COc3ccc(Cl)cc3C)cc2)CC1	-11.7	-15.6	41.9*	28.2*	-48.0	4.2
